# Source: PubChem (several laboratories)
# INS promoter inh – TRM-6 insulin promoter activity inhibition; AID 1273; TRM-6 cells (human fetal islet line), insulin promoter-eGFP reporter, imaging; reporter expression induced with tamoxifen; inhibition, % at 2 µM; 130,000 tested, 0.9% active;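 active means inhibition above the mean plus 3 SD, with well images judged a real hit on visual review, cut at about 60% in these data, passing the limit was not always enough; inconclusive means inhibition over the cutoff but images rejected on review; inactive means inhibition not above the cutoff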
# Ins promoter up – MIN6 insulin promoter up-regulation | MIN6 insulin promoter-GFP reporter, high-content imaging; active compounds read high | z-score at 5 µM | 190,000 tested, 0.3% active;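 active means z-score above 3 at 5 µM with at least 500 cells counted in the well; inconclusive means wells under 500 cells, flagged as cytotoxic or low count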
# PKD1 kinase inh – PKD1 (human) kinase inhibition. 200,000 tested, 0.056% active. AID 797. inhibition, % (test concentration not listed). PKD1 kinase fluorescence polarization assay; in the data active means inhibition above about 50%
# RBBP9 inh – blocks human serine hydrolase RBBP9; 220,000 tested, 0.2% active; inhibition, % at 7.94 µM; O75884; recombinant RBBP9, FP-Rh probe fluorescence polarization; AID 1515;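 active means inhibition above the campaign mean of all tested compounds plus 3 SD, cut at about 14% in these data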;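 further: plate controls were DMSO wells with RBBP9 for no effect and wells lacking RBBP9 protein for full effect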
# Target sequence (O75884 whole entry, looked up): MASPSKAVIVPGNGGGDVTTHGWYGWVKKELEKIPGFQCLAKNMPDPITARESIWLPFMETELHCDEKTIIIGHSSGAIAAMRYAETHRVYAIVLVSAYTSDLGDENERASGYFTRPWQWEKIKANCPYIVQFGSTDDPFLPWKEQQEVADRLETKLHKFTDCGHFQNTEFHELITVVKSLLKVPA
#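 Test system: recombinant human RBBP9; Timing: 30 min then 45 min, 25 °C; Detection: fluorescence polarization; Control set: RBBP9 with DMSO as uninhibited control, no-protein wells as full inhibition; Compound dosing: one concentration, 7.94 µM nominal, 0.794% DMSO; Probe or stimulus: FP-Rh activity-based probe, 375 nM before mixing.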
# Autophagy mod – alters autophagy in cells; MEF GFP-LC3 puncta imaging; test concentration mostly 10 µM; 190,000 tested, 0.98% active; calls only at 10 µM (by protocol); AID 463193;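 active means percentage of spot-positive cells more than 3 SD above its plate mean, without a fluorescence outlier flag or 80% toxicity; inconclusive means no clear call, values can overlap the other calls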;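 further: spot-positive cell cutoff set from DMSO-treated cells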
# Arbovirus anti – antivirals against arbovirus infection. 200,000 tested, 0.37% active. arbovirus infection cell-based antiviral screen. inhibition, % at 10 µM; in the data active means inhibition above about 30%
# * = called active by the depositor; i = inactive; ? = inconclusive; nt = not tested or not shown; + = active, no number. Most compounds without a hit are left out; they make up all but 2.1% or so of the library.
SMILES,INS promoter inh,Ins promoter up,PKD1 kinase inh,RBBP9 inh,Autophagy mod,Arbovirus anti
O=C1CC(N2CCC(Cc3ccccc3)CC2)C(=O)N1CCc1ccccc1 (stereo not given),-16,0.26,2,-6,i,30*
CCOC(=O)N1CCC(n2c(=S)[nH]c3cc(OCC)c(OCC)cc3c2=O)CC1,11,-0.24,1,-5,+,3
CCn1cc(C(=O)NCc2ccco2)c(=O)c2cc(S(=O)(=O)N3CCc4ccccc4C3)ccc21,nt,-0.4,-2,-16,i,-5
CCC(Sc1ccccn1)C(=O)Nc1nnc(C)s1 (stereo not given),-20,1.5,-2,4,i,22
CCOC(=O)C1C(=O)C=C(/C=C/c2ccc(N(C)C)cc2)CC1c1ccccc1 (stereo not given),nt,9.8*,-18,-8,+,-12
CCCC(=O)Nc1nc2ccc(OCC)cc2s1,nt,-1.2,-15,-6,nt,0
Cc1cc(N)n2ncc(-c3ccc(F)cc3)c2n1,89*,nt,-4,5,i,2
Oc1ccc(Br)cc1C=Nc1cccn2cc(-c3ccccc3)nc12,0,-0.13,-9,-11,i,-3
COc1ccc(NC(=O)NCc2cccnc2)cc1OC,-400,1.1,3,-3,i,-3
c1ccc(-n2ncc3c2ncn2cnnc32)cc1,-3,0.98,-4,-3,i,7
COc1ccccc1NC(=O)C1=C(C)Nc2nc(-c3cccs3)nn2C1c1cccc(O)c1 (stereo not given),nt,-1.2,1,-13,+,-24
COc1cc2[nH]c(=O)n(CCCCCC(=O)NCCc3c[nH]c4ccccc34)c(=O)c2cc1OC,67*,nt,-3,-3,i,-7
Cc1cccc(C)c1Nc1nnc(SC/C(O)=C(\C#N)c2nc3ccccc3[nH]2)s1,-20,-0.53,1,0,i,30*
CCN(CC)S(=O)(=O)c1ccc(C(=O)NCCCN=C2NS(=O)(=O)c3ccccc32)cc1,-235,nt,1,-17,i,4
O=C(OC(C(=O)NC1CCCCC1)c1ccccc1)c1ccco1 (stereo not given),-144,nt,1,-5,i,4
CNS(=O)(=O)c1cccc2cccnc12,-393,0.67,0,-9,i,-1
O=C(C1CCC1)N1CCc2cc(S(=O)(=O)NC3CCCC3)ccc21,6,0.64,13,-5,i,12
CO/N=C/C(=N\Nc1ccc(C)cc1)C(=O)c1ccc(OC)cc1,0,-1.7,-2,0,+,-26
OC1CCN(c2c3c(nc4cc(-c5cccc(F)c5)nn24)CCCC3)CC1,nt,-0.52,-9,-4,i,12
COc1ccc(C)cc1NC(=O)CN(c1ccc(F)cc1)S(C)(=O)=O,-17,-0.13,-8,-5,i,-4
O=C(C1=C(c2ccccc2)C(=O)c2ccccc2C1=O)c1ccccc1,-3,?,-1,0,+,-32
Cc1nc(=O)c(-c2ccccc2)c(C)n1Cc1ccccc1,4,0.52,-2,2,i,1
Cc1ccc(C(=O)/C=C\C(=O)c2ccc(C)cc2)cc1,29,0.45,-1,1,+,-11
CC(C)c1ccc(OCC(=O)Nc2cccc(C(=O)Nc3ccccc3C(=O)O)c2)cc1,-12,0.41,1,-30,i,26
CNc1ccccc1C(C)(C)c1cc(-c2cccc(OC)c2)no1,-70,-2.4,1,-13,i,32*
SMILES,INS promoter inh,Ins promoter up,PKD1 kinase inh,RBBP9 inh,Autophagy mod,Arbovirus anti
COC(=O)c1cc2occc2n1Cc1c(F)cccc1Cl,nt,3.1*,10,-3,i,1
Cc1c(C(=O)O)cccc1-c1ccc(/C=C2/NC(=O)N(c3ccccc3)C2=O)o1,nt,3.9*,-8,-7,i,23
COc1cc(/C=N/Nc2nc(Nc3ccccc3)nc(-n3nc(C)cc3C)n2)cc(OC)c1OC,-38,nt,6,-10,+,-21
COc1cccc(C2CC(c3c(F)cccc3Cl)n3nc(N)nc3N2)c1 (stereo not given),2,-0.34,6,1,+,8
C=CCn1cnc2c(c1=O)c1nc3ccccc3nc1n2-c1ccccc1,nt,0.67,nt,nt,nt,nt
CC(=O)C1=C(C)NC(SCC(=O)c2ccc(-c3ccccc3)cc2)=C(C#N)C1c1cccnc1 (stereo not given),-22,0.15,-1,-10,+,-5
CC(NC(=O)c1ccccc1NS(C)(=O)=O)c1ccccc1 (stereo not given),-8,0.55,3,2,i,5
CCOC(=O)C1=c2/c(=C/c3ccccc3OC)c(N)c(C#N)n2C(=O)C(c2ccccc2OC)S1 (stereo not given),0,-0.68,-11,1,+,-12
